# STEP block = inhibitors of human striatal-enriched phosphatase STEP. recombinant STEP, OMFP fluorogenic substrate, fluorescence. 360,000 tested, 0.25% active. inhibition, % at 20 µM. AID 588621;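 active means inhibition at 20 µM, scaled per plate between control wells, above about 37%, limit read from the data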;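 further: 0% = DMSO with enzyme and substrate and 100% = substrate only without enzyme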
#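 System: isolated STEP enzyme; schedule: 20 min enzyme reaction at room temperature, protected from light; medium: Bis-Tris buffer pH 6.0, 2.5 mM DTT, 0.005% Tween 20; signal: fluorescence, 480/540 nm; dosing: single compound dose of 20 µM, 1% DMSO final; also added: OMFP substrate, 25 µM final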
# LMPTP block = LMPTP (human) inhibition | P24666 | recombinant LMPTP-A, OMFP fluorogenic substrate, fluorescence intensity | inhibition, % at 20 µM | 360,000 tested, 0.22% active | AID 651560;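 active means compounds that cut the enzyme signal by at least half of the control window in the single-dose screen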;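 further: plate controls were DMSO wells with enzyme plus substrate for no effect and substrate without enzyme for full effect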
#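 Assay system: LMPTP-A enzyme. Input: 0.625 nM LMPTP-A final. Probe or stimulus: 400 µM OMFP. Compound dosing: single 20 µM dose. Schedule: 50 min dark incubation at room temperature. Detection: fluorescence intensity of OMFP turnover product. Read-out: percent inhibition versus substrate-only and uninhibited controls. Benchmarks: no-enzyme low control, uninhibited high control.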
# DNMT1 block = DNMT1 (human) enzyme inhibition; inhibition (reported as % activation of signal), % at 10 µM; 360,000 tested, 0.83% active; AID 588458; DNMT1 molecular beacon, Hinp1I cleavage, fluorescence; in the data active means inhibition above about 50%
# SUMO1 PPI mod = alters human SUMO1 binding to SIM partners. P63165. SUMO1 binding to a labelled peptide, TR-FRET, 1 h. inhibition, % at 20 µM. 360,000 tested, 0.33% active. AID 602429; in the data active means inhibition above about 37%
# UBC9 SUMO inh = inhibitors of human SUMOylation (UBC9) | P63279 | 290,000 tested, 0.36% active | inhibition, % at 35 µM | HTRF SUMOylation assay, SAE1/SAE2 + UBC9, in vitro; in the data active means inhibition above about 50%, passing the limit was not always enough
# Scp-1 inhibitor = Scp-1 (human) phosphatase inhibition; Q9GZU7; Recombinant Scp1, phosphopeptide, malachite green phosphate absorbance; inhibition, % at 20 µM; 340,000 tested, 0.88% active; AID 493091;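 active means inhibition above about 50% at 20 µM, limit read from the data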;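 further: plate controls were DMSO wells with enzyme for no effect and wells lacking enzyme for full effect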
#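 Material: truncated SCP-1 phosphatase (76-261aa) / Buffer or medium: 50 mM Tris acetate pH 5.5, 0.005% Tween-20, 10 mM MgCl2 / Compound dosing: one concentration, 20 µM, with 1.0% DMSO / Incubation: 45 min room-temperature reaction, 5 min colour, 30 min stabiliser / Detection: colorimetric free-phosphate detection, absorbance 630 nm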
# An asterisk follows results filed as active; ? = inconclusive; · = no result given. A selection: hits, their analogues and other compounds. The true share with any hit is near 1.9%.
SMILES,STEP block,LMPTP block,DNMT1 block,SUMO1 PPI mod,UBC9 SUMO inh,Scp-1 inhibitor
COC(=O)Cn1c(C)c(C(C)=O)c(C(C)=O)c1C,-3,1,0,48*,11,-15
O=S(=O)(Nc1cc(Sc2ncn[nH]2)c(O)c2ccccc12)c1ccccc1,3,9,24,85*,92*,17
O=C1C=CC2=C3c4cc(O)c(O)cc4CC3(O)COC2=C1O (stereo not drawn),11,67*,91*,58*,·,42
O=C(CSC(=S)N1CCCCC1)Nc1nc(-c2ccccc2)c(-c2ccccc2)o1,3,3,4,51*,4,1
O=S(=O)(O)c1cc(Cl)cc(N=Nc2ccc(O)cc2O)c1O,3,50*,68*,-14,·,73*
CCc1nnc(NC(=O)CSc2nc3[nH]c(=O)cc(O)c3s2)s1,1,1,3,13,·,0
CN(C)c1ccc(C=C2SC(=S)NC2=O)cc1,-13,-6,0,-50,·,-15
CN(CCO)c1nc(N)c2c(N)nc3c(c2c1C#N)CC(=O)N3Cc1cccs1,3,3,-13,9,101*,-7
CCOc1cccc2cc(C(=O)NCc3cccnc3)c(=O)oc12,-5,-2,4,-21,5,-2
COc1ccccc1NC(=O)/C(=C/c1cccc([N+](=O)[O-])c1)c1ccccc1,7,2,-1,-4,-10,-15
CCCNS(=O)(=O)c1ccc(NC(=O)Cc2cccs2)cc1,2,-1,-3,-2,4,-5
COc1ccccc1CNC(=O)c1c(N)n(CCCN2CCOCC2)c2nc3ccccc3nc12,5,-2,-34,5,52*,-6
CC1(C)Cc2c(C#N)c(N3CCN(C(=O)c4ccco4)CC3)nc(-c3ccco3)c2CS1,-8,0,4,4,30,56*
Cc1ccc(S(=O)(=O)N(C(=O)c2ccco2)c2cc3sc(=O)oc3c3ccccc23)cc1,-4,2,16,3,56*,-9
C=C1c2cccc(O)c2C(=O)C2C(=O)[C@]3(O)C(=O)C(C(N)=O)C(=O)[C@@H](N(C)C)[C@@H]3[C@@H](O)[C@H]12 (stereo partly drawn),53*,81*,94*,73*,·,60*
Cc1ccc2nc(-c3ccc4c(c3)NC(=O)CO4)cn2c1,-2,73*,14,-2,14,-15
CCCN(Cc1nc2cc(Cl)ccc2c(=O)[nH]1)C(=O)c1ccc(S(=O)(=O)N2CCCC2)cc1,-1,0,-4,-3,·,-5
Cc1cnc(CN(C)C(=O)C2CCC(=O)N(CCc3ccc(Cl)cc3)C2)[nH]1 (stereo not drawn),-3,-3,5,40*,·,·
COc1cccc(CNc2ccc(S(=O)(=O)Nc3nccs3)cc2)c1O,2,0,-1,38*,-2,-5
O=C(O)c1ccccc1NS(=O)(=O)c1ccc(N/N=C/c2cccc(O)c2O)c([N+](=O)[O-])c1,34,69*,11,37,·,88*
N#C/C(=C/c1ccc(-c2cc([N+](=O)[O-])ccc2Cl)o1)C(N)=O,8,34,39,39*,13,45
O=C(c1ccc(S(=O)(=O)N2CCCCC2)cc1)N1CCCC(C(F)(F)F)C1 (stereo not drawn),1,-1,35,-3,·,-8
Nc1ccccc1Oc1ccc2ccccc2c1,-3,1,-1,2,10,6
Cc1ccc(C(O)c2ncc(-c3ccc4ccccc4c3)[nH]2)cc1 (stereo not drawn),3,1,-4,-2,·,·
CCc1nnc(NC(=O)CSc2sc3c(O)cc(=O)[nH]c3c2C#N)s1,33,32,83*,40*,34,95*
SMILES,STEP block,LMPTP block,DNMT1 block,SUMO1 PPI mod,UBC9 SUMO inh,Scp-1 inhibitor
COCCn1ccc(O)c(Cc2ccccc2)c1=O,-2,-1,-1,1,12,-3
CCCCC[C@@H](C)N1C[C@@H](COCc2ccccc2)Oc2cc(N3CCC[C@@H]3CO)ccc2S1(=O)=O,·,3,·,4,·,·
Cc1ccc(CNC(=O)C2(S(=O)(=O)c3ccccc3)CC=CC2)cc1,2,-1,2,-2,4,1
Cc1cc(C(=O)O)ccc1-c1ccc(/C=C2\SC(=O)N(CC(=O)Nc3ccc4c(c3)OCO4)C2=O)o1,64*,80*,101*,73*,82*,·
CN(C)c1ccc(C#Cc2ccc3cc(CCO)oc(=O)c3c2)cc1,97*,68*,42,-14,·,38
COc1cc2c(cc1OC)C(=O)C(Br)CC2 (stereo not drawn),4,6,83*,111*,·,·
Cc1cccc(Cl)c1NNC(=O)Nc1c([N+](=O)[O-])c(C)nn1C,0,0,3,0,15,-10
O=[N+]([O-])c1cc(C2Nc3cccc4cccc(c34)N2)ccc1Cl,6,3,-13,-1,59*,10
COc1ccc(/C=C2/C(=O)N(Cc3ccccc3)N=C2C)cc1,0,0,10,10,13,-4
O=C(c1ccc2nc(-c3ccco3)c(-c3ccco3)nc2c1)N1CCN(c2ncccn2)CC1,9,26,28,34,?,95*
COc1ccc(-c2n[nH]nc2C2=CC(=O)CC(C)(C)C2)cc1,-3,-1,2,-2,·,·
O=C1C(C=Nc2ccccc2O)=C(O)c2ccccc21,2,1,-2,-11,15,-11
CC(=O)OCCCCCCCCCCC[N+]1(C)CCCCC1,-1,0,-1,0,0,45
O=C1NC[C@@H](CCCCN2C[C@H](Cc3ccc(O)cc3)N(CCc3ccc(O)cc3)C(=O)C2=O)N(CCc2ccc(O)cc2)C1=O,·,33,·,44*,·,·
CN(C(=O)COC(=O)c1cccc(Cl)c1)C1CCS(=O)(=O)C1 (stereo not drawn),-2,-2,5,-3,·,-2
CC[n+]1c(/C=C/N(C)c2ccccc2)n(-c2ccccc2)c2ccc(-c3nc4ccccc4s3)cc21,10,83*,-1,-84,14,32
O=C(Oc1ccc[nH]c1=O)c1cc([N+](=O)[O-])cc([N+](=O)[O-])c1,2,0,-5,-35,98*,12
O=C(Nc1ccncc1NC(=O)c1cccc([N+](=O)[O-])c1)c1cccc([N+](=O)[O-])c1,30,55*,37,76*,17,9
Cn1c(=O)c(=O)n(C)c2cc([N+](=O)[O-])c([N+](=O)[O-])cc21,4,-1,-5,-36,3,0
COc1ccc2c(c1OC)C(=O)OC2C1c2c(cc3c(c2OC)OCO3)CCN1C (stereo not drawn),-1,-1,0,-3,27,-1
O=C(COC(=O)c1c2c(nc3ccccc13)/C(=C/c1ccco1)CC2)NC1CCCC1,18,48,86*,18,71*,78*
